Activity calls are given as the source filed them. No cut-off for these calls is given here.
Columns and labels:
[1] = system: Leishmania donovani; assay: Antileishmanial activity against Leishmania donovani axenic amastigotes; type: functional, organism-based
Summary of the method: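 Axenic L. donovani amastigotes; IC50 is the mean of at least two independent assays.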

[2] = system: L6; assay: Cytotoxicity against rat L6 cells; type: cell-based
[3] = Binding affinity to poly(dA-dT)2 assessed as melting temperature
[4] = system: J774; assay: Cytotoxicity against mouse J774 cells; type: cell-based
[5] = system: Leishmania amazonensis; assay: Antileishmanial activity against Leishmania amazonensis in mouse J774 cells at <5 uM
[6] = system: Leishmania donovani; assay: Induction of kinetoplast disintegration in Leishmania donovani axenic amastigotes at […] after 24 hrs; type: functional, organism-based
[7] = system: Leishmania donovani; assay: Induction of mitochondrial dilation in Leishmania donovani axenic amastigotes at […] after 24 hrs; type: functional, organism-based
[8] = system: Leishmania amazonensis; assay: Antileishmanial activity against Leishmania amazonensis in mouse J774 cells

SMILES | IC50 [1] | IC50 [2] | other results
N=C(N)c1ccc(-c2ccc(-c3ccc(C(=N)N)cc3)nc2)cc1 | 820 nM | 50000 nM | 
N=C(N)c1ccc(-c2ccc(-c3cnc(C(=N)N)nc3)cn2)cc1 | 2600 nM | 6400 nM | 
N=C(N)c1ccc(-c2cnc(-c3ccc(C(=N)N)nc3)nc2)cn1 | 1800 nM | 5300 nM | ΔTm [3]: 6.8 °C
N=C(N)c1ccc(-c2ccc(-c3ccc(C(=N)N)cc3)nn2)cc1 | 720 nM | 31000 nM | 
N=C(N)c1cnc(-c2ccc(-c3cnc(C(=N)N)cn3)cc2)cn1 |  | 47000 nM | 
N=C(N)c1ccc(-c2ccc(-c3cnc(C(=N)N)cn3)cn2)cc1 | 16000 nM | 93000 nM | 
N=C(N)c1ncc(-c2ccc(-c3cnc(C(=N)N)nc3)cc2)cn1 | 1700 nM | 2200 nM | 
N=C(N)c1ccc(-c2ccc(-c3ccc(C(=N)N)cn3)cc2)nc1 | > 100000 nM |  | 
N=C(N)c1ccc(-c2cnc(-c3ccc(C(=N)N)cc3)nc2)cc1 | 1100 nM | 41000 nM | 
N=C(N)c1ccc(-c2ccc(-c3ccc(C(=N)N)cn3)cn2)cc1 | 6800 nM | 28000 nM | 
C[C@@H]1[C@H](O)[C@@H](C)/C=C/C=C/C=C/C=C/C=C/C=C/C=C/[C@H](O[C@@H]2O[C@H](C)[C@@H](O)[C@H](N)[C@@H]2O)C[C@@H]2O[C@](O)(C[C@@H](O)C[C@@H](O)[C@H](O)CC[C@@H](O)C[C@@H](O)CC(=O)O[C@H]1C)C[C@H](O)[C@H]2C(=O)O (stereo in doubt) [AMPHOTERICIN B] |  |  | IC50 [8]: 46 nM
N=C(N)c1ccc(-c2ccc(-c3ccc(C(=N)N)cn3)cc2)cc1 | 1400 nM | 27000 nM | 

Further lines, with some results ahead:

IC50 [1] | SMILES | IC50 [2] | other results
340 nM | N=C(N)c1ccc(-c2ccc(-c3ccc(C(=N)N)cc3)c(F)c2)cc1 | 6400 nM | ΔTm [3]: 15.1 °C
510 nM | N=C(N)c1ccc(-c2ccc(-c3ccc(C(=N)N)nc3)cn2)cc1 | 20000 nM | 
63 nM | N=C(N)c1ccc(-c2ccc(-c3ccc(C(=N)N)nc3)cc2)cn1 | 1200 nM | Activity [4]: Toxic; Activity [5]: inactive
560 nM | N=C(N)c1ccc(-c2cnc(-c3ccc(C(=N)N)cc3)cn2)cc1 | 43000 nM | 
270 nM | N=C(N)c1ccc(-c2ccc(-c3ccc(C(=N)N)cc3)cc2)cc1 | 22000 nM | Activity [6]: Active; Activity [4]: Toxic; Activity [5]: inactive; Activity [7]: Active
200 nM | N=C(N)c1ccc(-c2ccc(-c3cnc(C(=N)N)nc3)cc2)cc1 | 4700 nM | 
84 nM | N=C(N)c1ccc(-c2ccc(-c3ccc(C(=N)N)nc3)cc2)cc1 | 2800 nM | 
